Data reported in ChEMBL document CHEMBL1909539, “Reappraising the structures and distribution of metabolites from black aspergilli containing uncommon 2-benzyl-4H-pyran-4-one and 2-benzylpyridin-4(1H)-one systems” (J Nat Prod, 2011).
Active and inactive are the calls of the source. No cut-off for these calls is given here.

Tests used:
Type in all cases: functional, organism-based
Candida albicans [1] = test: Potentiation of antifungal activity of imidazole against Candida albicans ATCC 38245 by broth microdilution assay
Acinetobacter baumannii [2] = test: Antibacterial activity against Acinetobacter baumannii ATCC BAA-1605 at 100 ug/ml after 24 hrs
In short: (§1)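 Broth growth assay in 96-well plates with test compounds added from DMSO stocks (final DMSO 1%). OD600 was read after brief orbital shaking, then again after 24 h incubation at 37 °C in a humidified incubator. Activity was taken as the change in OD600 between the two readings.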

Staphylococcus aureus [3] = test: Antibacterial activity against Staphylococcus aureus ATCC 700787 at 100 ug/ml after 24 hrs; in short: as §1
Escherichia coli [4] = test: Antibacterial activity against Escherichia coli ATCC 11775 at 100 ug/ml after 24 hrs; in short: as §1
Enterobacter cloacae = test: Antibacterial activity against Enterobacter cloacae ATCC 13047 at 100 ug/ml after 24 hrs; in short: as §1
Burkholderia cepacia = test: Antibacterial activity against Burkholderia cepacia ATCC 25608 at 100 ug/ml after 24 hrs; in short: as §1
[5] = test system: Staphylococcus epidermidis; test: Antibacterial activity against Staphylococcus epidermidis ATCC 12228 at 100 ug/ml after 24 hrs; in short: as §1
Acinetobacter baumannii [6] = test: Antibacterial activity against Acinetobacter baumannii ATCC 19606 at 100 ug/ml after 24 hrs; settings: ATCC 19606 = CIP 70.34 = JCM 6841; in short: as §1
Escherichia coli [7] = test: Antibacterial activity against Escherichia coli ATCC 10798 at 100 ug/ml after 24 hrs; in short: as §1
Staphylococcus aureus [8] = test: Antibacterial activity against Staphylococcus aureus ATCC 25293 at 100 ug/ml after 24 hrs; in short: as §1
Pseudomonas aeruginosa = test: Antibacterial activity against Pseudomonas aeruginosa ATCC 10145 at 100 ug/ml after 24 hrs; in short: as §1
Klebsiella pneumoniae [9] = test: Antibacterial activity against Klebsiella pneumoniae ATCC 51503 at 100 ug/ml after 24 hrs; in short: as §1
Klebsiella pneumoniae [10] = test: Antibacterial activity against Klebsiella pneumoniae ATCC 33495 at 100 ug/ml after 24 hrs; in short: as §1
Candida parapsilosis = test: Antifungal activity against Candida parapsilosis ATCC 12969 at 100 ug/ml after 48 hrs
In short: (§2)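 Yeasts and Aspergillus cultures were dispensed into 96-well plates and compound in DMSO was added (1% DMSO final). Plates were shaken orbitally and OD600 was read at start. After 48 h at 37 °C, humidified, OD600 was read again, and activity was calculated as the change in optical density.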

Pichia kudriavzevii [11] = test: Antifungal activity against Candida krusei ATCC 27803 at 10 ug/ml after 48 hrs; in short: as §2
Aspergillus fumigatus [12] = test: Antifungal activity against Aspergillus fumigatus NRRL A1100 at 100 ug/ml after 48 hrs; in short: as §2
Aspergillus flavus [13] = test: Antifungal activity against Aspergillus flavus NRRL A1120 at 10 ug/ml after 48 hrs; in short: as §2
Aspergillus fumigatus [14] = test: Antifungal activity against Aspergillus fumigatus NRRL A1100 at 10 ug/ml after 48 hrs; in short: as §2
Aspergillus flavus [15] = test: Antifungal activity against Aspergillus flavus NRRL A1120 at 100 ug/ml after 48 hrs; in short: as §2
Nakaseomyces glabratus = test: Antifungal activity against Candida glabrata NRRL Y-65 at 100 ug/ml after 48 hrs; in short: as §2
Pichia kudriavzevii [16] = test: Antifungal activity against Candida krusei ATCC 27803 at 100 ug/ml after 48 hrs; in short: as §2
Candida albicans [17] = test: Antifungal activity against Candida albicans ATCC 38245 at 100 ug/ml after 48 hrs; in short: as §2
Candida tropicalis = test: Antifungal activity against Candida tropicalis ATCC 12968 at 100 ug/ml after 48 hrs; in short: as §2

| Structure (SMILES) | Activity (Candida albicans [1]) | inhibition (Acinetobacter baumannii [2]) | inhibition (Staphylococcus aureus [3]) | inhibition (Escherichia coli [4]) | inhibition (Enterobacter cloacae) | inhibition (Burkholderia cepacia) | inhibition [5] | inhibition (Acinetobacter baumannii [6]) | inhibition (Escherichia coli [7]) | inhibition (Staphylococcus aureus [8]) | inhibition (Pseudomonas aeruginosa) | inhibition (Klebsiella pneumoniae [9]) | inhibition (Klebsiella pneumoniae [10]) | also measured |
| --- | --- | --- | --- | --- | --- | --- | --- | --- | --- | --- | --- | --- | --- | --- |
| COC(=O)[C@@H](C)CC(=O)NC(=O)c1coc(Cc2ccccc2)cc1=O | inactive |  |  |  |  |  |  |  |  |  |  |  |  |  |
| C[C@@H](CC(=O)NC(=O)c1cn(-c2ccccc2)c(Cc2ccccc2)cc1=O)C(=O)O |  | inactive | inactive | inactive | inactive | inactive | inactive | inactive | inactive | inactive | inactive | inactive | inactive |  |
| CCOC(=O)c1coc(-c2ccccc2)cc1=O |  |  |  |  |  |  |  |  |  |  |  |  |  | inhibition (Candida parapsilosis): Active; inhibition (Pichia kudriavzevii [11]): Active; inhibition (Aspergillus fumigatus [12]): Active; inhibition (Aspergillus flavus [13]): Active; inhibition (Aspergillus fumigatus [14]): Active; inhibition (Aspergillus flavus [15]): Active; inhibition (Nakaseomyces glabratus): Active; inhibition (Pichia kudriavzevii [16]): Active; inhibition (Candida albicans [17]): Active; inhibition (Candida tropicalis): Active |
| NC(=O)c1cn(-c2ccc(F)cc2)c(Cc2ccccc2)cc1=O |  | inactive | inactive | inactive | inactive | inactive | inactive | inactive | inactive | inactive | inactive | inactive | inactive |  |
| NC(=O)c1coc(Cc2ccccc2)cc1=O | inactive | inactive | inactive | inactive | inactive | inactive | inactive | inactive | inactive | inactive | inactive | inactive | inactive |  |
| COC(=O)c1coc(Cc2ccccc2)cc1=O | inactive | inactive | inactive | inactive | inactive | inactive | inactive | inactive | inactive | inactive | inactive | inactive | inactive | inhibition (Candida parapsilosis): Active; inhibition (Aspergillus fumigatus [12]): Active; inhibition (Aspergillus flavus [13]): Active; inhibition (Aspergillus flavus [15]): Active; inhibition (Nakaseomyces glabratus): Active; inhibition (Pichia kudriavzevii [16]): Active; inhibition (Candida albicans [17]): Active; inhibition (Candida tropicalis): Active |
| C[C@@H](CC(=O)NC(=O)c1coc(Cc2ccccc2)cc1=O)C(=O)O | inactive | inactive | inactive | inactive | inactive | inactive | inactive | inactive | inactive | inactive | inactive | inactive | inactive |  |
